Compound activity: PubChem, The Scripps Research Institute Molecular Screening Center
Hits are enriched below; roughly 3.9% of the tested compounds scored in any of these assays.
OX1R antag-1 – human HCRTR1 antagonism; O43613; CHO/OX1R cells, Fluo-8 calcium fluorescence, orexin A; inhibition, % at 5 µM; 330,000 tested, 0.43% active;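 active = inhibition above its plate's threshold, mean inhibition of all tested compounds on the plate plus 3 SD, cut at about 37% in these data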;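 also: 0% = orexin A challenge wells and 100% = SB-334867-A antagonist wells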
CHO parental Ca – signal in parental CHO cells, OX1R antagonist counter-screen; parental CHO-K1, ATP-induced calcium, Fluo-8 fluorescence; inhibition, % at 5.6 µM; 330,000 tested, 0.63% active; AID 463079;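 active = inhibition above that plate's mean sample inhibition plus 3 SD, cut at about 26% in these data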;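 also: 0% = ATP-challenged DMSO wells and 100% = DMSO wells without ATP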
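test system = CHO parental line | reagent = ATP stimulus | measured by = intracellular calcium via Fluo-8 no-wash fluorescent dye | control set = ATP and no-ATP DMSO wells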
OX1R antag-2 – blocks the human orexin 1 receptor; O43613; OX1R-expressing cells, FRET antagonist read-out; inhibition, % at 6.6 µM; 330,000 tested, 1.8% active; AID 485270; in the data active = inhibition mostly above about 38%, no sharp cut-off; inactive = mostly below about 40%;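 also: 0% = agonist challenge alone and 100% = reference antagonist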
TAAR1 agonist – agonists of human TAAR1; AID 624467; activation, % at 3 µM; Q96RJ0; CHO RD-HGA16 TAAR1, Fluo-8 calcium fluorescence; vehicle wells 0%, saturating PEA agonist 100%; 360,000 tested, 0.99% active;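 active = activation above the mean activation of all test compounds in the run plus 3 SD, cut at about 38% in these data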
Target sequence (Q96RJ0 whole entry, looked up): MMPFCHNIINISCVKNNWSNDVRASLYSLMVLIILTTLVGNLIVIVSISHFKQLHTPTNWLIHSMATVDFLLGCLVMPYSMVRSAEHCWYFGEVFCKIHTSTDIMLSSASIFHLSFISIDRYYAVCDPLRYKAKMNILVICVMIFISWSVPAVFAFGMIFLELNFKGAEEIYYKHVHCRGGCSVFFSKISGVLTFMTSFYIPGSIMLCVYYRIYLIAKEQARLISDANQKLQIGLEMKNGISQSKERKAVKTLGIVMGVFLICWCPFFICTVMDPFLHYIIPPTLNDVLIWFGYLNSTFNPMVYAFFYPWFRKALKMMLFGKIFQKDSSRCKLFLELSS
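Signal – calcium-sensitive Fluo-8 signal, excitation 470-495, emission 515-575 nm · System – RD-HGA16 (CHO) cells co-expressing Gα16 and hTAAR1 · Incubation – 17-24 h seeding, 75 min 37 °C dye, 30 min RT · Compound dosing – 3 µM single concentration · Repeats – no replicates (n 1)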
TAAR1 antagonist – human TAAR1 antagonism; 360,000 tested, 1.5% active; AID 624466; CHO RD-HGA16 TAAR1, Fluo-8 calcium fluorescence, antagonist; Q96RJ0; inhibition, % at 3 µM;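 active = inhibition above a per-plate cutoff, the mean inhibition of test compounds on that plate plus 3 SD, cut at about 49% in these data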;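 also: 0% = DMSO plus EC80 beta-PEA response and 100% = DMSO alone without agonist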
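Test system: RD-HGA16 CHO cells with stable hTAAR1 and Gα16 / Probe or stimulus: EC80 β-phenethylamine stimulus / Times: seeding 17-24 h prior, 75-min 37 °C, 30-min RT dye loading / Detection: Fluo-8 calcium-sensitive fluorescence / Read-out basis: % inhibition scaled between DMSO and EC80 PEA controls / Repeats: singlicate, one well per test compound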
The depositor's hits bear a star; x = not tested or not shown.

SMILES | OX1R antag-1 | CHO parental Ca | OX1R antag-2 | TAAR1 agonist | TAAR1 antagonist
COc1ccc(CNC(=O)Nc2cc(C)cc(C)c2)cc1 | -4 | -11 | 3 | -2 | -7
O=C(CSc1nc(Cc2ccccc2)nc2ccccc12)c1ccc2c(c1)OCCO2 | -22 | 0 | 41* | 5 | 8
C[C@@H]1CN([C@H](C)CO)C(=O)c2cc(NC(=O)Nc3ccccc3)ccc2O[C@@H](C)CCCCO[C@H]1CN(C)S(C)(=O)=O | x | x | x | 4 | -14
CCCNC(=O)c1cc(C2CCCN(C(=O)c3ccc(NC(C)=O)cc3)C2)on1 (stereo not given) | x | x | x | 2 | -13
CCCSc1cc(NCCOC(=O)CCC)c([N+](=O)[O-])c2nonc12 | -12 | -9 | 66* | 0 | -19
COc1ccc(CCC(=O)Nc2cccc(S(=O)(=O)N3CCCCCC3)c2)cc1OC | -17 | -12 | -1 | 12 | 28
C[C@H]1C(C(=O)N(C)C2CCCCC2)=Cc2c(n(-c3ccc(F)cc3)c(=O)n2CCCOc2ccccc2)C=C1c1ccccc1 | x | x | x | 0 | -54
C=C(C)COc1ccc(-c2[nH]ncc2-c2ccc(OC)cc2)c(O)c1 | -6 | 42* | 18 | -1 | 19
Cc1ccc(S(=O)(=O)NCCc2ccccc2)cc1 | -19 | -15 | 5 | 0 | -3
COc1ccc(OC)c(S(=O)(=O)NC(=O)C2(C)CCN2C(=O)CC2CCCC2)c1 (stereo not given) | x | x | x | 1 | -16
O=C(NCCC1CCCCN1S(=O)(=O)c1ccccc1)C(=O)NCc1ccncc1 (stereo not given) | -19 | -14 | 18 | 1 | -7
O=C1Nc2ccccc2N=C(c2ccc3c(c2)OCO3)C1N(CCc1ccccc1)C(=O)CSc1ncccn1 (stereo not given) | x | x | x | 41* | 35
COC(=O)[C@]12CCCCC=C1N(Cc1ccc(Cl)cc1Cl)C(=O)[C@H](CC(=O)NCCCCc1ccccc1)C2 | x | x | x | 3 | -35
COc1cccc(N2CCN(c3ccc(N4C(=O)CCC4=O)cc3[N+](=O)[O-])CC2)c1 | 28 | 33* | 38 | 6 | -13
Cc1ccc(-n2nnnc2SCC(=O)NC(C(=O)O)(c2ccccc2)c2ccccc2)cc1C | -13 | -14 | 57* | 1 | 10
CN1CCN(S(=O)(=O)c2ccc(Br)c3nsnc23)CC1 | -6 | -10 | 65* | 14 | 3
CCc1c(-c2ccccc2)nc2sc3c(c2c1N)CCCC3 | -8 | 1 | 49* | 1 | 8
O=C(NNC(=O)c1cc([N+](=O)[O-])ccc1Cl)c1cccs1 | -4 | -4 | 46* | 0 | -8
CC(CNC(=O)c1cc(COc2ccc3ncccc3c2)on1)c1ccccc1 (stereo not given) | 33 | 58* | 57* | 16 | 32
Cc1ccc(-c2cc(C(=O)Nc3cccc(S(=O)(=O)N(C)C)c3)c3ccccc3n2)o1 | -9 | 3 | 14 | 29 | 58*
COc1cc(/C=N/Nc2nc3ccccc3[nH]2)ccc1O | -27 | -14 | 23 | 42* | 21
O=C(Nc1nccs1)c1cnc2sccn2c1=O | x | x | x | 1 | -3
CC(=O)OCCn1c2nc(=O)[nH]c(=O)c-2nc2cc(C)c(C)cc21 | x | x | x | 138* | 67*
CCOc1cccc(CNCCO)c1OCc1ccc(Cl)cc1 | -21 | -18 | 7 | 8 | 12
Cc1cccc(-n2ncc3c2CCCC3NC(=O)Cn2cccn2)c1C (stereo not given) | -20 | -3 | 3 | 1 | 1
Cc1ccc(NC(=O)CCC(=O)N/N=C/c2ccccc2O)cc1 | -26 | 4 | 3 | 38* | -2
O=C(Nc1ccc2nn(-c3ccccc3)nc2c1)c1cccnc1 | 11 | -18 | 66 | 14 | 19
CC(C)C(=O)Nc1ccc2nn(-c3ccccc3)nc2c1 | 15 | 3 | 63* | 4 | -12
CC(C)NC(=O)C1(C)CN(S(C)(=O)=O)CC(=O)N1Cc1ccco1 (stereo not given) | x | x | x | 1 | -5
Cc1cc2c(NCc3ccccc3)ncnc2s1 | 23 | 32* | 9 | 3 | -10
